According to ChEMBL document CHEMBL2057142, “Discovery and optimization of novel fatty acid transport protein 1 (FATP1) inhibitors” (Bioorg Med Chem Lett, 2012):

Key:
[1] = molecular target: Long-chain fatty acid transport protein 1 (Homo sapiens, UniProt Q6PCB7); experiment: Inhibition of human recombinant FATP1 acyl-coA synthetase activity using [14C]oleic acid as substrate
[2] = molecular target: Long-chain fatty acid transport protein 1 (Mus musculus, UniProt Q60714); experiment: Inhibition of mouse recombinant FATP1 acyl-coA synthetase activity using [14C]oleic acid as substrate
[3] = Metabolic stability in rat blood assessed as compound remaining after 2 hrs; assay type: ADME, tissue-based; conditions: read-out: Stability
Outline: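 Test compound incubated with rat blood for 2 h; parent compound remaining (%) measured.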

[4] = system: Rattus norvegicus; experiment: Tmax in rat at 10 mg/kg, po; assay type: ADME, organism-based; set-up: dose 10 mg/kg, route oral; conditions: in vivo, BLD = below limit of detection
Outline: (§1)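 Rats dosed orally at 10 mg/kg in DMA/PG/(20% HPβCD in saline) 10:10:80; plasma levels measured, values averaged from two rats.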

[5] = system: Rattus norvegicus; experiment: Half life in rat at 1 mg/kg, iv; assay type: ADME, organism-based; set-up: dose 1 mg/kg, route intravenous; conditions: in vivo, BLD = below limit of detection
Outline: (§2)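 Intravenous dosing to rats at 1 mg/kg in DMA/PG/(20% HPβCD in saline) 10:10:80; plasma pharmacokinetic parameters averaged from two rats.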

[6] = Clearance in rat at 1 mg/kg, iv; assay type: ADME, organism-based; set-up: dose 1 mg/kg, route intravenous; conditions: in vivo; outline: as §2
[7] = system: Rattus norvegicus; experiment: Cmax in rat at 10 mg/kg, po; assay type: ADME, organism-based; set-up: dose 10 mg/kg, route oral; conditions: in vivo, BLD = below limit of detection; outline: as §1
[8] = Volume of distribution in rat at 1 mg/kg, iv; assay type: ADME, organism-based; set-up: dose 1 mg/kg, route intravenous; conditions: in vivo; outline: as §2
[9] = system: Rattus norvegicus; experiment: AUC in rat at 10 mg/kg, po; assay type: ADME, organism-based, Plasma; set-up: dose 10 mg/kg, route oral; conditions: in vivo, BLD = below limit of detection; outline: as §1
[10] = system: Blood; experiment: Drug metabolism in rat blood assessed as 1-(2-((4-ethyl-5-((phenylamino)methyl)-4H-1,2,4-triazol-3-ylthio)methyl)benzo[d]oxazol-5-yl)propan-1-ol formation; assay type: ADME, tissue-based
[11] = molecular target: Long-chain fatty acid transport protein 1 (Mus musculus) (UniProt Q60714); experiment: Inhibition of mouse recombinant FATP1 acyl-coA synthetase activity using [14C]oleic acid as substrate at 10 uM
Outline: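 Same radiometric acyl-CoA synthetase assay with 10 μM [1-¹⁴C] oleic acid, 0.5 mM ATP, 0.5 mM CoA, 5 mM MgCl₂ in Tris-HCl pH 7.4 buffer with Triton X-100 and DTT; test compound at 10 μM, read-out as percent inhibition of ACS activity.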

Sequence of Long-chain fatty acid transport protein 1 (Mus musculus, UniProt Q60714) (Q60714 whole entry): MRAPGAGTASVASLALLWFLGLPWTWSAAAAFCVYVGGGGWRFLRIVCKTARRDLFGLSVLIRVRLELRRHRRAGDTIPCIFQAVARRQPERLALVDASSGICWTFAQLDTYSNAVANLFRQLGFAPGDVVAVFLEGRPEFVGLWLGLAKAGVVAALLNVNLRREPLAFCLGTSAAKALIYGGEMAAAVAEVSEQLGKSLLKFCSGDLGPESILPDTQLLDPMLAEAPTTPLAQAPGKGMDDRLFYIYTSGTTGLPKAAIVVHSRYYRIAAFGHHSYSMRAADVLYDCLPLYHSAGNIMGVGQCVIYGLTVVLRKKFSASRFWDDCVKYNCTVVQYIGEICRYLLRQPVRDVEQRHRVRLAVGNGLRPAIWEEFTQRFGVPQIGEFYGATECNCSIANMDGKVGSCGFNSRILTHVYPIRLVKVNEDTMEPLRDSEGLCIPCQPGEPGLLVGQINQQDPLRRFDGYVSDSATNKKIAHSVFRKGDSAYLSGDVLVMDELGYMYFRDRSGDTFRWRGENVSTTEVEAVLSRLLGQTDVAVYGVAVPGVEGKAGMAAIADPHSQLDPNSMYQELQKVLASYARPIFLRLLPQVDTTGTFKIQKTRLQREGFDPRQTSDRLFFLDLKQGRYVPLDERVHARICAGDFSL
Sequence of Long-chain fatty acid transport protein 1 (Homo sapiens, UniProt Q6PCB7) (Q6PCB7 whole entry): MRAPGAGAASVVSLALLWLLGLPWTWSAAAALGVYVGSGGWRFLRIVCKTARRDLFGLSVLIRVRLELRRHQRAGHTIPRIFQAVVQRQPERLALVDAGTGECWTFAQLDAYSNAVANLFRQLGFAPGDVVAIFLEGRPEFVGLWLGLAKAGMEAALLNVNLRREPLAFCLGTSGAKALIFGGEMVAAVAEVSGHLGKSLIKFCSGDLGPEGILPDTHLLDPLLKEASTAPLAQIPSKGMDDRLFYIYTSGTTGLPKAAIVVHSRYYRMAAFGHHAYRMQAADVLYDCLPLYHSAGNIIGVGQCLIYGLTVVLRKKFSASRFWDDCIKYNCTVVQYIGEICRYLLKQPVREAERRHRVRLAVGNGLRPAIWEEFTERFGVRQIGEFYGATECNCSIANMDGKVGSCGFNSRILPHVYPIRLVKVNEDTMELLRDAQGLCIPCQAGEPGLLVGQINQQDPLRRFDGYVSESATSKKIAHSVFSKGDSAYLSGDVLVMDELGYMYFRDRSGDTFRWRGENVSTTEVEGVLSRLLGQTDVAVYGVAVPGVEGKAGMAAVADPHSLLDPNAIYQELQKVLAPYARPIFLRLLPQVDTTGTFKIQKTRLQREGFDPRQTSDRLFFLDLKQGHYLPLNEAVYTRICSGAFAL
Sequence of Long-chain fatty acid transport protein 1 (Mus musculus) (Q60714 whole entry, looked up): as the sequence (Q60714 whole entry) above

| Compound | IC50 [1] | IC50 [2] | also measured |
| --- | --- | --- | --- |
| CCC(=O)c1ccc(N(C)C(=O)CSc2nnc(CNc3ccccc3)n2CC)cc1 | 580 nM | 2000 nM | remaining at 2 h [3]: 1.9% |
| CCn1c(CNc2ccccc2)nnc1SCc1nc2cc(C)ccc2o1 | > 1000 nM | > 10000 nM |  |
| CCn1c(CNc2ccccc2)nnc1SCC(=O)Nc1ccc(C(=O)NC)cc1 | > 1000 nM | > 10000 nM |  |
| CCOC(=O)c1cccc(NC(=O)CSc2nnc(CNc3ccccc3)n2CC)c1 | > 1000 nM | 2900 nM |  |
| CCC(=O)c1ccc2oc(CSc3nnc(CNc4ccccc4)n3CC)nc2c1 | 190 nM | 360 nM | Tmax [4]: BLD; t1/2 [5]: BLD; clearance [6]: 378 mL/min/kg; Cmax [7]: BLD; Vd [8]: 2.69 L/kg; AUC [9]: BLD; Drug metabolism [10]: Active; remaining at 2 h [3]: 8.9% |
| CCOC(=O)c1ccc(NC(=O)CSc2nnc(CSCc3ccccc3)n2CC)cc1 | 7600 nM | > 10000 nM |  |
| CCn1nnc(-c2ccc(NC(=O)CSc3nnc(CNc4ccccc4)n3CC)cc2)n1 | > 1000 nM | > 10000 nM |  |
| CCC(O)c1ccc2oc(CSc3nnc(CNc4ccccc4)n3CC)nc2c1 (centres undefined) | > 1000 nM | 3700 nM | remaining at 2 h [3]: 80% |
| CCn1c(CNc2ccccc2)nnc1SCC(=O)Nc1ccc(S(C)(=O)=O)cc1 | > 1000 nM | > 10000 nM |  |
| CCn1c(CNc2ccccc2)nnc1SCc1nc2cc(Cl)ccc2o1 | > 1000 nM | 2300 nM | remaining at 2 h [3]: 92% |
| CCn1c(CNc2ccccc2)nnc1SCC(=O)Nc1ccc(C(=O)N(C)C)cc1 | > 1000 nM | > 10000 nM |  |
| CCn1c(CNc2ccccc2)nnc1SCc1nc2ccc(Cl)cc2o1 | > 1000 nM | 5400 nM |  |
| CCC(=O)c1ccc2nc(CSc3nnc(CNc4ccccc4)n3CC)oc2c1 | 900 nM | 1200 nM | remaining at 2 h [3]: 35% |
| CCn1c(CNc2ccccc2)nnc1SCC(=O)Nc1ccc(C#N)cc1 | > 1000 nM | 5100 nM |  |
| CCn1c(CNc2ccccc2)nnc1SCC(=O)Nc1ccc(C(=O)OC)cc1 | 540 nM |  | inhibition [11]: 56% |
| CCn1c(CNc2ccccc2)nnc1SCc1nc2cc(F)ccc2o1 | > 1000 nM | 7800 nM |  |
| CCc1ccc2oc(CSc3nnc(CNc4ccccc4)n3CC)nc2c1 | > 1000 nM | 1800 nM |  |
| CCn1c(CNc2ccccc2)nnc1SCC(=O)Nc1ccc(C(=O)OC(C)(C)C)cc1 | > 1000 nM | > 10000 nM |  |
| CC/C(=N/OC)c1ccc2oc(CSc3nnc(CNc4ccccc4)n3CC)nc2c1 | > 1000 nM | > 10000 nM |  |
| CCn1c(CNc2ccccc2)nnc1SCC(=O)Nc1ccc(Cl)cc1 | > 1000 nM | > 10000 nM |  |
| CCn1c(CNc2ccccc2)nnc1SCc1nc2cc(OC)ccc2o1 | > 1000 nM | 2700 nM |  |
